Only some compounds are listed: those with a hit (about 4.6% of all), similar ones and a draw of the others.
TAAR1 antag = antagonists of human TAAR1. 360,000 tested, 1.5% active. Q96RJ0. inhibition, % at 3 µM. CHO RD-HGA16 TAAR1, Fluo-8 calcium fluorescence, antagonist;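 active = inhibition above a per-plate cutoff, the mean inhibition of test compounds on that plate plus 3 SD, cut at about 49% in these data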;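 also: 0% = DMSO plus EC80 beta-PEA response and 100% = DMSO alone without agonist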
Target sequence (Q96RJ0 whole entry, looked up): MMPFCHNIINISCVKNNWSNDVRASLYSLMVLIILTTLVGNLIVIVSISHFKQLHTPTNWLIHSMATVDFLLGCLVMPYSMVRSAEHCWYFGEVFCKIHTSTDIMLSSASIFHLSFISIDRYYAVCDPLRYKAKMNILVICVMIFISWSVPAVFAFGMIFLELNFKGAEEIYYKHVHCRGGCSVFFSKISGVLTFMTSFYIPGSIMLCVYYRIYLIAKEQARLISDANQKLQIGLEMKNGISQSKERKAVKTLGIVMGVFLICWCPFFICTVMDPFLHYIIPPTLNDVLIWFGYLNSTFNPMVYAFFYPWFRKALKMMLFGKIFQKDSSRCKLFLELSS
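System: RD-HGA16 CHO cells with stable hTAAR1 and Gα16 | Probe or stimulus: EC80 β-phenethylamine stimulus | Dosing: 3 µM, single point | Times: Dye loading 75 min at 37 °C, then 30 min room temperature | Measured by: Fluo-8 calcium-sensitive fluorescence | Read-out basis: % inhibition of agonist calcium response | Replicates: n of 1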
TAAR1 agonist = human TAAR1 agonism; Q96RJ0; CHO RD-HGA16 TAAR1, Fluo-8 calcium fluorescence; vehicle wells 0%, saturating PEA agonist 100%; activation, % at 3 µM; 360,000 tested, 0.99% active; AID 624467;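 active = activation above the mean activation of all test compounds in the run plus 3 SD, cut at about 38% in these data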
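Test system: RD-HGA16 (CHO) cells co-expressing Gα16 and hTAAR1 / Benchmarks: DMSO vehicle as 0%, PEA at EC100 as 100% / Repeats: no replicates (n 1) / Measure: % activation from peak over basal fluorescence ratio, DMSO-to-PEA scaled / Timing: 17-24 h plating, Fluo-8 75 min 37 °C, 30 min RT / Technique: kinetic Fluo-8 calcium fluorescence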
OX1R antag-1 = human HCRTR1 antagonism; O43613; CHO/OX1R cells, Fluo-8 calcium fluorescence, orexin A; inhibition, % at 5 µM; 330,000 tested, 0.43% active; AID 434989;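 active = inhibition above its plate's threshold, mean inhibition of all tested compounds on the plate plus 3 SD, cut at about 37% in these data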;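 also: 0% = orexin A challenge wells and 100% = SB-334867-A antagonist wells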
CHO parental Ca = counter-screen: ATP calcium response change in parental CHO cells; parental CHO-K1, ATP-induced calcium, Fluo-8 fluorescence; inhibition, % at 5.6 µM; 330,000 tested, 0.63% active; AID 463079;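 active = inhibition above that plate's mean sample inhibition plus 3 SD, cut at about 26% in these data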;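 also: 0% = ATP-challenged DMSO wells and 100% = DMSO wells without ATP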
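Material: parental CHO cells / Compound: single nominal dose of 5.6 µM per compound / Signal: Fluo-8 fluorescence / Replicates: singlicate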
OX1R antag-2 = antagonists of human orexin 1 receptor (OX1R) | OX1R-expressing cells, FRET antagonist read-out | inhibition, % at 6.6 µM | 330,000 tested, 1.8% active | AID 485270; in the data active = inhibition mostly above about 38%, no sharp cut-off; inactive = mostly below about 40%;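 also: 0% = agonist challenge alone and 100% = reference antagonist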
GPR7 antag = blocks human GPR7 receptor signaling | GPR7-expressing cells, fluorescence antagonist assay | P48145 | 290,000 tested, 1.1% active | inhibition, % at 4.4 µM; in the data active = inhibition above about 16%, passing the limit was not always enough;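 also: cells stimulated with the agonist NPW; 0% = agonist with vehicle and 100% = vehicle without agonist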
Target sequence (P48145 whole entry, looked up): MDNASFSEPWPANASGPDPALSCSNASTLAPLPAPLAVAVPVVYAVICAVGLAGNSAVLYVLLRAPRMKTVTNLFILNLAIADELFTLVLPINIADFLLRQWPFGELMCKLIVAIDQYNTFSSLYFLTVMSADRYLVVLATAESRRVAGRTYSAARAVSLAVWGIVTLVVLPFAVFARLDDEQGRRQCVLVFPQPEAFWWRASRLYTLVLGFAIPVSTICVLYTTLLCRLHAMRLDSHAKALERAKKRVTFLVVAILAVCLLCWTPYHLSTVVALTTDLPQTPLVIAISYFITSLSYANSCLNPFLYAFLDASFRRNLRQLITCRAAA
OX1R Ca confirm = OX1R (human) antagonism, confirmed. shares compounds with OX1R antag-1. CHO/OX1R cells, orexin A calcium Fluo-8 fluorescence. inhibition, % at 5 µM. 1,100 tested, 38% active. AID 492963; in the data active = inhibition above about 29%;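 also: 0% = agonist challenge alone and 100% = reference antagonist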
CHO Ca counter = counter-screen for OX1R antagonists: effect in parental CHO cells; AID 492965; 1,100 tested, 9.3% active; shares compounds with OX1R antag-1; parental CHO-K1, ATP-induced calcium, Fluo-8 fluorescence; inhibition, % at 5.6 µM;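 active = inhibition above a per-plate limit, the mean inhibition of that plate's test compounds plus 3 SD, cut at about 25% in these data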;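 also: 0% = ATP challenge with DMSO and 100% = DMSO without ATP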
Starred values were filed as active, the others as inactive; . = no result shown.

SMILES	TAAR1 antag	TAAR1 agonist	OX1R antag-1	CHO parental Ca	OX1R antag-2	GPR7 antag	OX1R Ca confirm	CHO Ca counter
COC(=O)[C@@H](CC(C)C)NS(=O)(=O)N(Cc1ccccc1)[C@@H](CC(C)C)C(=O)OC	50.3*	8.6	47.5	-4.5	23.5	.	2.6	-18.7
Cc1ccc(S(=O)(=O)Nc2nc(-c3ccccc3)cs2)cc1	-23.3	2.4	-8.0	17.5	8.1	-16.4	.	.
CCN(CC(=O)Nc1c(F)cccc1F)C(=O)CSc1ccc(F)cc1	-3.3	-0.4	-5.7	7.5	15.0	.	.	.
CC1CCC2(CC1)NC(=O)N(CC(=O)NC(=O)NC1CCCC1)C2=O (centres undefined)	-7.6	0.8	-23.0	-12.3	9.7	-13.5	.	.
COc1ccc(CCNC(=O)CSc2nnc(-c3ccccc3)o2)cc1OC	-9.9	1.5	-20.0	-3.7	11.9	.	.	.
Cc1ccc(NC(=O)CN2C(=O)NC(C)(CCc3ccccc3)C2=O)cc1 (centres undefined)	-18.4	1.0	2.6	-28.4	9.8	2.0	.	.
O=C(NCC1CCCCC1)c1cccc([N+](=O)[O-])c1	-1.5	-0.9	-8.7	-5.7	3.4	-1.7	.	.
O=C(Cc1ccccc1Cl)N1CCN(c2ncccn2)CC1	9.3	1.2	-6.9	3.5	6.0	-15.2	.	.
O=C(Nc1ccccc1C(=O)NCCc1ccc(O)cc1)c1ccco1	41.2	34.1	-12.5	-2.5	8.0	-13.2	.	.
CC(C(=O)NCc1ccccc1)n1c(-c2ccc3c(c2)CCO3)nc2ccccc21 (centres undefined)	-13.6	-0.3	.	.	.	.	.	.
COc1ccc(-n2nnnc2SCc2nc3ccccc3s2)cc1	14.9	1.9	-15.0	4.3	25.2	1.0	.	.
Cc1cc(C(=O)OC(C)C(=O)Nc2nc(-c3ccccc3)cs2)c(C)o1 (centres undefined)	-3.2	-2.0	3.2	-2.8	24.8	-7.8	.	.
CCOC(=O)CN1CCCc2nc(-c3ccc(OC)cc3)ccc21	-12.3	0.0	.	.	.	.	.	.
Cc1ccc(OCCC(=O)N(CCC(C)C)c2c(N)n(Cc3ccccc3)c(=O)[nH]c2=O)cc1	.	.	37.3	-13.1	26.3	.	-4.9	-11.0
CC(C)(C)c1cc(C(=O)N/N=C/c2ccccn2)n[nH]1	0.3	0.7	-19.1	-10.2	7.9	-7.7	.	.
CCS(=O)(=O)N1Cc2ccccc2CC1C(=O)N1CCN(c2ccccc2)CC1 (centres undefined)	-11.1	1.9	-24.5	-10.7	9.5	-5.0	.	.
COc1ccc(OCCSc2nnc(CCNC(=O)c3ccc(Cl)c(Cl)c3)n2C)cc1	-4.0	13.7	7.0	-27.3	23.9	-4.5	.	.
COC(=O)CSc1ncnc2scc(-c3ccccc3)c12	-14.0	-2.2	-8.8	-15.8	15.7	3.2	.	.
CC(=O)c1ccc(OCc2cc(C(=O)N(C)CCOc3ccc(C)cc3)no2)cc1	8.5	3.3	26.9	-0.8	11.2	2.8	0.1	-2.5
Clc1cccc(CNc2nnnn2-c2ccccc2)c1	31.3	9.9	45.5*	23.6	64.7	7.0	16.5	10.4
COc1cccc(CN2C(=O)C(C)N(C(=O)c3c(F)cccc3F)c3ccccc32)c1 (centres undefined)	47.5	3.9	33.4	21.9	26.2	0.6	-1.9	-3.5
Cc1ccc(NC(=O)COc2ccccc2)cc1S(=O)(=O)N1CCCCC1	12.4	3.6	.	.	.	.	.	.
Cc1ccccc1OCCC(=O)Nc1cccc(S(=O)(=O)Nc2ccccc2Cl)c1	41.1	6.8	45.3*	-4.7	58.0	-7.7	25.8	-2.5
CCN(CC)c1ccc2c(c1)oc(=O)c1c(Cl)cc(=O)oc12	.	.	28.5	16.4	21.8	-8.2	79.9*	56.0*
Cc1ccc(NC(=O)CSc2ncn[nH]2)c([N+](=O)[O-])c1	7.7	0.3	0.8	-10.2	16.0	.	.	.
SMILES	TAAR1 antag	TAAR1 agonist	OX1R antag-1	CHO parental Ca	OX1R antag-2	GPR7 antag	OX1R Ca confirm	CHO Ca counter
CC(=O)c1cn(CCOc2ccc(F)cc2)c2ccccc12	27.5	7.2	48.0*	16.9	27.2	12.7	16.8	0.4
COc1ccc(C(=O)C[n+]2cccc3cc(OC)ccc32)cc1	17.9	0.8	-7.3	3.0	13.9	-3.5	.	.
CCN(CC)C(=O)C1=C(C)N(CCC2=CCCCC2)C(=O)C(CC(=O)NCc2cccs2)C1 (centres undefined)	-7.8	-0.5	.	.	.	.	.	.
CCCOP(=O)(OCCC)C(Nc1ccc(C(C)C)cc1)c1ccc([N+](=O)[O-])cc1 (centres undefined)	25.7	4.5	54.5*	-6.4	1.8	13.2	-1.8	-26.9
COc1ccccc1C(=O)C1CCCN(C(=O)CCc2ccccn2)C1 (centres undefined)	-11.2	4.8	-9.0	-3.2	6.0	-21.3	.	.
C[C@H]1COc2cc(NCCO)ccc2S(=O)(=O)N1	-12.1	1.1	.	.	.	.	.	.
CC(NCC(=O)Nc1cc(S(=O)(=O)N2CCCCCC2)ccc1Cl)c1ccccc1 (centres undefined)	13.3	3.1	27.3	21.5	23.8	-21.8	27.9	26.1*
O=S1(=O)CCOC[C@H](c2ccccc2)N1Cc1ccccc1	6.7	6.6	-15.3	-10.2	19.2	-10.7	.	.
COc1ccccc1C(=O)NC(CCSC)C(=O)OCC(=O)N1CCN(S(=O)(=O)c2ccc(C)cc2)CC1 (centres undefined)	20.6	0.8	.	.	.	.	.	.
C[C@H]1CN([C@@H](C)CO)C(=O)CCCn2nncc2CO[C@H]1CN(C)C(=O)Nc1cccc2ccccc12	8.3	2.1	.	.	.	.	.	.
CC(C)(CC1(C)NC(=O)NC1=O)OCc1ccccc1 (centres undefined)	8.1	0.0	.	.	.	.	.	.
O=C(CSc1ccc2ccccc2c1)NCCc1ccc(O)c(O)c1	6.3	4.4	-3.1	-11.9	20.7	13.2	.	.
CC(=O)Nc1ccc(C2=NNC(=Nc3cccc(S(=O)(=O)N(C)C)c3)SC2)cc1	.	.	34.2*	-8.6	14.4	0.0	38.0*	-2.7
COc1ccc(NS(=O)(=O)c2cccc(NC(=O)COc3ccccc3[N+](=O)[O-])c2)cc1	39.4	10.9	50.8*	1.7	19.2	.	18.2	8.9
Cc1ccc(S(=O)(=O)N(C)c2ccc(OC(=O)c3cccs3)cc2)cc1	10.6	2.1	37.2	9.3	6.0	.	-4.7	-2.7
C=CCn1c(O)c2ccc(C(=O)N=NC(=O)c3ccc(F)cc3)cc2c1O	-3.5	1.4	-19.8	-9.0	43.3	.	.	.
COCCCNC(=O)c1ccc2c(=O)n(CC3CCCO3)c(=S)[nH]c2c1 (centres undefined)	-8.7	0.7	-26.0	-1.0	12.2	1.5	.	.
Cc1ccc(S(=O)(=O)/N=C2/NC(=O)/C(=C\c3ccco3)S2)cc1	-7.6	6.2	-11.9	-18.9	41.0	-3.6	.	.
